Reference: ChEMBL document CHEMBL3108738, “The chemical and biological potential of C ring modified triterpenoids” (Eur J Med Chem, 2014)
The source made the active and inactive calls. No cut-off for these calls is given here.

Legend:
A2780 [1] = assay: Cell cycle arrest in human A2780 cells assessed as accumulation at G1 phase at 30 uM by propidium iodide staining-based FACS analysis (reference value: 51.839 %); type: functional
A2780 [2] = assay: Cell cycle arrest in human A2780 cells assessed as accumulation at G0/G1 phase at 30 uM by propidium iodide staining-based FACS analysis; type: functional
A2780 [3] = assay: Induction of apoptosis in human A2780 cells assessed as necrotic cells at 30 uM after 24 hrs by annexin V/propidium iodide staining-based FACS analysis (reference value: 1.78%); type: functional
[4] = Cytotoxicity against human 518A2 cells after 96 hrs by SRB assay; type: functional, cell-based; conditions: 518A2, 96 h
8505C = assay: cells; type: functional, cell-based; conditions: Homo sapiens, 96 h
A2780 [5] = assay: Cell cycle arrest in human A2780 cells assessed as accumulation at G2 phase at 30 uM by propidium iodide staining-based FACS analysis (reference value: 15.721 %); type: functional
HT-29 = assay: Cytotoxicity against human HT-29 cells after 96 hrs by SRB assay; type: functional, cell-based; conditions: HT-29, 96 h
A2780 [6] = assay: Cell cycle arrest in human A2780 cells assessed as accumulation at S phase at 30 uM by propidium iodide staining-based FACS analysis (reference value: 32.439 %); type: functional
A2780 [7] = assay: Induction of apoptosis in human A2780 cells assessed as vital cells at 30 uM after 24 hrs by annexin V/propidium iodide staining-based FACS analysis (reference value: 82.15%); type: functional
A549 = assay: Cytotoxicity against human A549 cells after 96 hrs by SRB assay; type: functional, cell-based; conditions: A549, 96 h
A2780 [8] = assay: Induction of apoptosis in human A2780 cells assessed as secondary necrotic cells at 30 uM after 24 hrs by annexin V/propidium iodide staining-based FACS analysis (reference value: 9.71%); type: functional
NIH3T3 = assay: Cytotoxicity against mouse NIH/3T3 cells after 96 hrs by SRB assay; type: ADME, cell-based; conditions: NIH3T3, 96 h
A2780 [9] = assay: Induction of apoptosis in human A2780 cells assessed as necrotic cells at 30 uM after 24 hrs by annexin V/propidium iodide staining-based FACS analysis (reference value: 6.37%); type: functional
A2780 [10] = assay: Cytotoxicity against human A2780 cells after 96 hrs by SRB assay; type: functional, cell-based; conditions: A2780, 96 h
MCF7 = assay: Cytotoxicity against human MCF7 cells after 96 hrs by SRB assay; type: functional, cell-based; conditions: MCF7, 96 h
A2780 [11] = assay: Induction of apoptosis in human A2780 cells at 30 uM after 24 hrs by annexin V/propidium iodide staining-based FACS analysis; type: functional
A2780 [12] = assay: Cell cycle arrest in human A2780 cells assessed as reduction of G2/M phase at 30 uM by propidium iodide staining-based FACS analysis; type: functional
A2780 [13] = assay: Induction of apoptosis in human A2780 cells assessed as DNA ladder formation at 30 uM after 24 hrs by electrophoresis; type: functional, cell-based
How it was run: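 A2780 cells were exposed to 30 µM compound for 24 h. Floating (dead) cells were collected and washed with PBS, and DNA fragmentation was examined by gel laddering alongside an untreated control.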

Row | IC50 (8505C) | SMILES | Activity (A2780 [1]) | Activity (A2780 [2]) | Activity (A2780 [3]) | IC50 [4] | Activity (A2780 [5]) | IC50 (HT-29) | Activity (A2780 [6]) | Activity (A2780 [7]) | IC50 (A549) | Activity (A2780 [8]) | IC50 (NIH3T3) | Activity (A2780 [9]) | IC50 (A2780 [10]) | IC50 (MCF7) | Activity (A2780 [11]) | Activity (A2780 [12]) | Activity (A2780 [13])
1 | 16.4 µM | CC(=O)O[C@H]1CC[C@]2(C)[C@H]3C(=O)C(O)=C4[C@@H]5CC(C)(C)CC[C@]5(C(=O)OCc5ccccc5)CC[C@@]4(C)[C@]3(C)CC[C@H]2C1(C)C | 62.269% | <20% | 1.55% | > 60 µM | 15.469% | > 60 µM | 22.262% | 72.96% | > 60 µM | 12.64% | > 60 µM | 12.83% | 8.2 µM | > 60 µM |  |  | 
2 | 8.4 µM | COC(=O)[C@]12CCC(C)(C)C[C@H]1C1=C(O)C(=O)[C@@H]3[C@@]4(C)CC[C@H](OC(C)=O)C(C)(C)[C@@H]4CC[C@@]3(C)[C@]1(C)CC2 | 49.973% |  | 2% | 7.7 µM | 7.345% | 13.5 µM | 42.682% | 57.12% | 8.2 µM | 16.21% | 12.5 µM | 24.67% | 4 µM | 9.4 µM | Active | Active | Active
3 | 31.1 µM | COC(=O)[C@]12CCC(C)(C)C[C@H]1[C@H]1C(=O)C[C@@H]3[C@@]4(C)CC[C@H](OC(C)=O)C(C)(C)[C@@H]4CC[C@@]3(C)[C@]1(C)CC2 | 61.565% | <20% | 0.96% | 40.8 µM | 14.004% | 46.8 µM | 24.431% | 75.08% | > 30 µM | 12.96% | 28.2 µM | 11% | > 30 µM | > 30 µM |  |  | 
